In ChEMBL document CHEMBL4261561, “Thiosemicarbazone-based selective proliferation inactivators inhibit gastric cancer cell growth, invasion, and migration” (Medchemcomm, 2017):

What was measured:
MCF7 = experiment: Antiproliferative activity against human MCF7 cells after 72 hrs by MTT assay; type: functional, cell-based; conditions: MCF7, 72 h
Summary of the method: (§1)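 Exponentially growing cells were seeded at about 3×10^3 per well and left 24 h, then given fresh medium with a range of compound concentrations for 72 h. MTT solution (5 mg/mL) was added for another 4 h. Medium was removed, formazan was dissolved in DMSO, and absorbance was read at 570 nm. IC50 was derived statistically.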

MGC-803 = experiment: Antiproliferative activity against human MGC803 cells after 72 hrs by MTT assay; type: functional, cell-based; conditions: MGC-803, 72 h; summary of the method: as §1
SMMC-7721 = experiment: Antiproliferative activity against human SMMC7721 cells after 72 hrs by MTT assay; type: functional, cell-based; conditions: SMMC-7721, 72 h; summary of the method: as §1
GES1 = experiment: Cytotoxicity against human GES-1 cells after 72 hrs by MTT assay; type: cell-based; conditions: GES1, 72 h; summary of the method: as §1

| Structure (SMILES) | IC50 (MCF7) [µM] | IC50 (MGC-803) [µM] | IC50 (SMMC-7721) [µM] | IC50 (GES1) [µM] |
| --- | --- | --- | --- | --- |
| C/C(=N\NC(=S)N1CCOCC1)c1cccc(O)c1 | > 64 | > 64 | > 64 | – |
| Oc1c(Br)cc(Br)cc1/C=N/NC(=S)N1CCOCC1 | > 64 | 20.4 | 32.6 | – |
| Oc1ccc(Cl)cc1/C=N/NC(=S)N1CCOCC1 | > 64 | 16.3 | 35.3 | – |
| NC(=S)N/N=C/c1ncccc1N [TRIAPINE] | 18.9 | 9.68 | 42.8 | 5.4 |
| CC(C)(C)OC(=O)N1CCN(C(=S)N/N=C/c2ccccc2O)CC1 | 41.9 | 10.2 | 27.3 | – |
| COc1ccc(/C=N/NC(=S)N2CCOCC2)c(O)c1 | > 64 | 56.1 | 38.3 | – |
| S=C(N/N=C/c1ccc2ccccc2c1)N1CCOCC1 | > 64 | 32.6 | > 64 | – |
| C/C(=N\NC(=S)N1CCOCC1)c1ccc(O)cc1 | > 64 | > 64 | > 64 | – |
| C/C(=N\NC(=S)N1CCOCC1)c1cc(Cl)ccc1O | 29.2 | 3.06 | > 64 | – |
